# Screening results deposited in PubChem by The Scripps Research Institute Molecular Screening Center.
# Only some compounds are listed: those with a hit (about 2.3% of all), similar ones and a draw of the others.
# ADAM17 inh: inhibits human ADAM17 | P78536 | recombinant ADAM17, EDANS/DABCYL FRET peptide cleavage | inhibition, % at 6.95 µM | actives 0.83% (n = 370,000) | AID 720648;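 active = inhibition above the mean of compounds lying between control limits plus 3 SD, set per campaign, cut at about 8.5% in these data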
# ADAM10 inh: inhibits human ADAM10; O14672; recombinant ADAM10, EDANS/DABCYL FRET peptide cleavage, 3 h; inhibition, % at 7 µM; actives 0.62% (n = 370,000); AID 720582;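 active = inhibition above a per-campaign cutoff equal to the mean of compounds falling between control-based bounds plus 3 SD, cut at about 20% in these data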
# TbMetRS inhib: blocks T. brucei methionyl-tRNA synthetase activity; purified T. brucei MetRS, ATP depletion, Kinase-Glo luminescence; inhibition, % at 11.9 µM; actives 0.4% (n = 360,000);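 active = inhibition above a per-plate cutoff of the control wells' mean inhibition plus 3 SD, cut at about 5.5% in these data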
#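 Dosing: 11.9 µM single point; system: parasite MetRS enzyme; technique: luminescence of leftover ATP; times: 15 min enzyme-compound preincubation, 2 h reaction, 10 min detection, 25 °C; replicates: each compound tested once; read-out basis: percent inhibition relative to median high and low control wells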
# PLC-gamma1 inh: PLC-gamma1 (human) inhibition, primary screen | actives 0.84% (n = 370,000) | purified PLC-gamma1, fluorogenic substrate, fluorescence | inhibition, % at 12.2 µM | P19174 | AID 720700; in the data active = inhibition above about 9.5%
# Target sequence (P19174 whole entry, looked up): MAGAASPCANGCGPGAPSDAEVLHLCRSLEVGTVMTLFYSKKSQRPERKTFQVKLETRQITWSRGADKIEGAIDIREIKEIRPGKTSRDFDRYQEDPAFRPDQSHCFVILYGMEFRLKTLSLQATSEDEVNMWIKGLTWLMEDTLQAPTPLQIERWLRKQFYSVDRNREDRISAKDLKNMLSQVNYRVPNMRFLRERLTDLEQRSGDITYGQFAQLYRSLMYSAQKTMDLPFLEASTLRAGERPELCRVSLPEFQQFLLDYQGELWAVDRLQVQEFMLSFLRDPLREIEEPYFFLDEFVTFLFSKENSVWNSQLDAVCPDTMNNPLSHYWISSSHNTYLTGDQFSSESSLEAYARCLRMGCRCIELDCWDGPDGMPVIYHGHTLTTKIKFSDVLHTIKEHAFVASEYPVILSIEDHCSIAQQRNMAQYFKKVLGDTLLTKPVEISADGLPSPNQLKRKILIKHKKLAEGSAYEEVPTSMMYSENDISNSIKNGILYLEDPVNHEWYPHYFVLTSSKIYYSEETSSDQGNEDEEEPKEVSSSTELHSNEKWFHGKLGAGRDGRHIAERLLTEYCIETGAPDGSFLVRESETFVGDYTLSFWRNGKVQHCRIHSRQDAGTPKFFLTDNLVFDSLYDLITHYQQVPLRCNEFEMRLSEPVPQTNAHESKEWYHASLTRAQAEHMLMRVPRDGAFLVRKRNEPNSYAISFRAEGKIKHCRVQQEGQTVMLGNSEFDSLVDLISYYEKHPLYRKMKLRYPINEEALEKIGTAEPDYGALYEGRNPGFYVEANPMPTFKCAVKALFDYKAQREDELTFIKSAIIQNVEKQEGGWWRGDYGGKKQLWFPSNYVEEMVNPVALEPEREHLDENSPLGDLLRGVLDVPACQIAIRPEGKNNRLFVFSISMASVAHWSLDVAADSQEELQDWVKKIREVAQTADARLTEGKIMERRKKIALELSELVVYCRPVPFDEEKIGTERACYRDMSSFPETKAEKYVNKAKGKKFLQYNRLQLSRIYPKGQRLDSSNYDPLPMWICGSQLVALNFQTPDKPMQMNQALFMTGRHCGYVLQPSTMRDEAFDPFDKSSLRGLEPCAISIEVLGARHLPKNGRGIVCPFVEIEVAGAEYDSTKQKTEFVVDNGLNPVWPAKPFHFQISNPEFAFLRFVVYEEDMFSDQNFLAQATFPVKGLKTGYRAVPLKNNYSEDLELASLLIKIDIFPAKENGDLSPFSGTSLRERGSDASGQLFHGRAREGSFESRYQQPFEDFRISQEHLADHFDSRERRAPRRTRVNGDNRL
# PLCb3 inh: inhibitors of human phospholipase C beta3. Q01970. Purified PLC-beta3, fluorogenic substrate, fluorescence. inhibition, % at 12.2 µM. actives 0.18% (n = 370,000). AID 720704; in the data active = inhibition above about 11%
# ADAM10 confirm: confirmation of inhibitors of human ADAM10; shares compounds with ADAM10 inh; ADAM10 QFRET peptide cleavage, EDANS fluorescence; inhibition, % at 6.95 µM; actives 1% (n = 2,100);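 active = inhibition above about 20% chosen separately for each screening run, limit read from the data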
# ADAM17 counter: ADAM17 inhibition, counter-screen for ADAM10 exosite hits; shares compounds with ADAM10 inh; ADAM17 QFRET peptide cleavage, EDANS fluorescence; inhibition, % at 6.95 µM; actives 0.5% (n = 2,100); AID 743214;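 active = mean triplicate inhibition above the solvent-only control wells' mean plus 3 SD, cut at about 12% in these data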
# ADAM10 counter: counter-screen for ADAM17 exosite inhibitors: inhibitors of human ADAM10; shares compounds with ADAM17 inh; actives 47% (n = 2,900); recombinant ADAM10, EDANS/DABCYL FRET peptide cleavage, 3 h; inhibition, % at 6.95 µM;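 active = mean inhibition over the triplicate runs exceeds the activity threshold set in the earlier primary screen, cut at about 20% in these data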
# ADAM17 confirm: human ADAM17 inhibition, confirmation | shares compounds with ADAM17 inh | recombinant ADAM17, EDANS/DABCYL QFRET peptide cleavage | inhibition, % at 6.95 µM | actives 65% (n = 2,900) | AID 743257;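 active = mean inhibition across replicates above the hit cutoff set in the primary screen, cut at about 8.5% in these data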
# Hits are given with their value; - = inactive; . = no result shown.
SMILES,ADAM17 inh,ADAM10 inh,TbMetRS inhib,PLC-gamma1 inh,PLCb3 inh,ADAM10 confirm,ADAM17 counter,ADAM10 counter,ADAM17 confirm
O=C(NCc1ccccc1)C1=C[C@H](c2ccc(Br)cc2)C[C@H](OCc2ccc(CO)cc2)O1,9.9,21,-,-,-,-,-,28,18
COc1ccccc1-c1nnc(-c2ccc(C)cc2)o1,-,-,-,-,-,.,.,.,.
COc1ccc(C(=O)Nc2sc(C(=O)N(C)C)c(C)c2C#N)cc1[N+](=O)[O-],-,-,-,-,-,.,.,.,.
Cc1ccc(S(=O)(=O)N2CCN(C(=O)COC(=O)c3ncc(Cl)c(Cl)c3Cl)CC2)c(C)c1,9.0,-,-,-,-,.,.,-,8.9
CC1CCCN(C(=O)COC(=O)COc2ccc(C#N)cc2)C1 (configuration not stated),-,-,-,-,-,.,.,.,.
COc1ccc(C(=O)NCC(=O)OCC(=O)c2ccc3c(c2)NC(=O)CO3)cc1,-,-,-,-,-,.,.,.,.
C=C(C)COc1ccc(-c2[nH]ncc2-c2ccccc2)c(O)c1,11,24,-,-,-,-,-,34,17
COC(=O)c1ccc(CN(c2ccccn2)S(=O)(=O)c2ccccc2)cc1,-,-,-,-,-,.,.,.,.
COC(=O)c1ccc(CN(c2ccc(C(=O)O)c(O)c2)S(=O)(=O)c2ccc(Cl)c([N+](=O)[O-])c2)cc1,10.7,23.2,-,-,-,-,-,38.6,22.9
Cc1ccc(NC(=O)NNC(=O)Cn2nc(-c3ccccc3)c(-c3ccccc3)c(C#N)c2=O)cc1,20,20,-,-,-,-,-,-,15
Cn1c(CCN2CCCCC2)nc2cc([N+](=O)[O-])ccc21,-,-,-,-,-,.,.,.,.
Cc1ccc(C)c(C(=O)COC(=O)CCCC(=O)Nc2cc(C(F)(F)F)ccc2Cl)c1,9.8,20,-,-,-,-,-,25,11
O=C(Nc1ccccc1)NC1CCCc2ccccc21 (configuration not stated),-,-,-,-,-,.,.,.,.
COc1ccc(CCN2C(=O)c3[nH]nc(-c4ccccc4O)c3C2c2cccc(Cl)c2)cc1 (configuration not stated),14,36,-,-,-,-,-,41,17
COc1ccc(-c2cn[nH]c2-c2ccc(OCc3ccccc3)cc2O)cc1OC,9.7,33,-,-,-,-,-,34,16
O=C(CN1C(=O)CCC1=O)Nc1cccc(NC(=O)CN2C(=O)CCC2=O)c1,-,-,-,-,-,.,.,.,.
O=C(CSc1nnc(-c2ccco2)c(-c2ccco2)n1)c1ccccc1,9.0,27,-,-,-,-,-,-,-
CC(C)C[C@H](NC(=O)c1nc[nH]c1C(=O)NCC(=O)OCc1ccccc1)C(=O)OC(C)(C)C,8.9,22.8,-,-,-,-,-,33.1,16.5
COc1ccc(CCN=C(N)NS(=O)(=O)c2cc(F)ccc2F)cc1,-,-,-,-,-,.,.,.,.
C=C(C)COc1ccc(-c2[nH]ncc2-c2ccc(OC)cc2)c(O)c1,-,-,-,-,-,.,.,.,.
CCC1(CC)C(C#N)C(=O)NC(=O)C1C#N (configuration not stated),-,-,-,-,-,.,.,.,.
CCN1C[C@@H]2[C@@H]3C(=O)N(C)C(=O)[C@@H]3[C@](Cc3ccccc3)(C1=O)N2C(=O)c1ccc(Cl)c(Cl)c1,-,-,-,-,-,.,.,.,.
O=C1C=C(c2ccc3[nH]ccc3c2)C[C@@H](c2ccc(Cl)cc2)C1,15,21,-,-,-,-,-,-,-
CCOC(=O)c1ccc(S(=O)(=O)NCC(c2ccc(N(C)C)cc2)c2c[nH]c3ccccc23)cc1 (configuration not stated),12,26,-,-,-,-,-,36,23
O=C1c2ccccc2C(=O)c2c(O)c(O)cc(O)c21,-,-,-,-,-,.,.,.,.
SMILES,ADAM17 inh,ADAM10 inh,TbMetRS inhib,PLC-gamma1 inh,PLCb3 inh,ADAM10 confirm,ADAM17 counter,ADAM10 counter,ADAM17 confirm
Cc1ccc(NC2CCCN(C(=O)CCc3ccncc3)C2)cc1C (configuration not stated),-,-,-,-,-,.,.,.,.
O=C(CNc1ccc(C(F)(F)F)cc1)Nc1cccc(S(=O)(=O)N2CCCCC2)c1,9.8,22,-,-,-,-,-,54,27
CCC(=O)N(Cc1ccco1)c1nc(C(=O)Nc2ccc(Cl)cc2)c(C)s1,11,22,-,-,-,-,-,32,17
Cc1ccc(CSc2nnc(CNc3ccc(F)cc3)o2)cc1,-,26,-,-,-,-,-,.,.
COc1cccc(C(C(=O)NC2CCCC2)N(C(=O)c2ccco2)c2ccc(-n3cnnn3)c(C)c2)c1OC (configuration not stated),-,-,-,-,-,.,.,.,.
CN(CC(=O)Nc1cccc(F)c1)CC(=O)Nc1cccc(S(=O)(=O)N2CCCCCC2)c1,16,36,-,-,-,-,-,23,14
O=S(=O)(NCCOCC(F)(F)C(F)F)c1ccc2oc3ccccc3c2c1,9.5,29,-,-,-,-,-,32,21
O=C1C=C(c2ccc(-c3ccccc3)cc2)C[C@@H](c2ccc(F)cc2)C1,-,-,-,-,-,.,.,.,.
Cc1nc2c(N)nn(C)c2nc1C,-,-,-,-,-,.,.,.,.
CCCCCN1CCCCC(NC(=O)CSc2ccccc2)C1=O (configuration not stated),-,-,.,-,-,.,.,.,.
NNC(=O)/C(=N/Nc1ccccc1)S(=O)(=O)c1ccc(Cl)cc1,11.3,21.0,-,-,-,-,-,-,9.9
COc1cccc(C(=O)Nc2ccc(Cl)c(C(F)(F)F)c2)c1,11,-,-,-,-,.,.,-,-
